Bioassay records deposited in PubChem by several laboratories.
This is a sample that favours compounds with a hit; in the whole collection about 2.2% have one here.
BaF3 parental: parental Ba/F3 cell viability inhibition, counter-screen for JAK2V617F inhibitor project, murine pro-B, CellTiter-Glo luminescence; CellTiter-Glo ATP luminescence; inhibition, % at 5.6 µM; 1.1% of 220,000 active;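 active = inhibition above a per-campaign cutoff, the mean inhibition of all tested compounds plus 3 SD, cut at about 27% in these data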;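 note: 0% = DMSO wells and 100% = JAK Inhibitor I control wells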
MT stabilize HCS: microtubule stabilizers in HeLa cells, primary screen, imaging, high-content imaging | HeLa tubulin immunostaining HCS, 24 h; share of cells brighter than vehicle mean+2SD | % tubulin-high responders, % at 10 µM | 0.83% of 200,000 active;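 active = plate Z-score above 3 for both tubulin-high and condensed-nucleus cell shares, with cell loss under 80%, at 10 µM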;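 note: anti alpha tubulin signal scored within the nucleus-defined area of each cell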
b-catenin transl: modulators of beta-catenin nuclear translocation, primary screen, imaging, HeLa cells, immunofluorescence, high-content. nuclear translocation activity, % at 5 µM. 0.3% of 190,000 active;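 active = nuclear translocation activity above 50% at 5 µM, with a well cell count of 50 or more; inconclusive = wells under 50 cells across six images, flagged as toxic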;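 note: per-cell ratio of nuclear to cytoplasmic median beta-catenin stain intensity; plate controls were DMSO negative control for no effect and GSK-3 inhibitor IX positive control for full effect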
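Test system: human HeLa cells, native beta-catenin. Compound dosing: 5 µM primary single dose, 0.1% DMSO, 0.02–20 µM confirmation series. Incubation: compound exposure 24 h at 37°C. Detection: beta-catenin immunostaining with DAPI counterstain, 20x imaging, 6 fields/well. Read-out basis: Nuclear/cytoplasmic beta-catenin signal ratio, % activation.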
Ba/F3 V617F tox: reduced viability of JAK2V617F-dependent Ba/F3 cells, primary screen, JAK2V617F inhibitor project, cell-based, Ba/F3 EpoR-JAK2V617F, luminescence; ATP luminescence; inhibition, % at 5.6 µM; 1.1% of 220,000 active;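 active = inhibition above the campaign mean plus 3 SD over all tested compounds, cut at about 24% in these data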;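 note: cytokine-independent growth of Ba/F3 cells driven by EpoR plus mutant JAK2; 0% = DMSO-treated cells and 100% = JAK inhibitor I control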
APP transl inh: inhibitors of APP translation via 5'UTR reporter, primary screen, APP 5'UTR luciferase, SH-SY5Y cells; SH-SY5Y APP 5'UTR-luciferase reporter, luminescence; inhibition, % at 2 µM; 0.82% of 190,000 active; AID 1285, 2008;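 active = inhibition above a set limit, derived from the sample mean plus 3 SD, cut at about 45% in these data; inconclusive = one replicate passes the limit while the other fails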
IEC-6 tox: cytotoxicity in IEC-6 intestinal epithelial cells, primary screen, cytotoxicity control for KLF5 inhibitor project, cell-based, luminescence. 0.78% of 290,000 active. IEC-6 cytotoxicity, luminescence viability. AID 1825, 2009. inhibition, % at 5 µM;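 note: 0% = plate median of test compound wells and 100% = cytotoxic reference compound wells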
IEC-6 tox confirm: cytotoxic compounds in IEC-6 epithelial cells, confirmation, cytotoxicity control, cell-based, luminescence; AID 1907, 2009; shares compounds with IEC-6 tox; 63% of 1,900 active; IEC-6 rat intestinal epithelial viability; inhibition, % at 5 µM;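 note: 0% = vehicle and 100% = reference cytotoxic drug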
Starred values were filed as active, the others as inactive; ? = inconclusive; . = not tested or not shown. Cut-off read from the data, not from the text of the source, unless noted: active = inhibition above about 22%; inactive = the rest.

SMILES	BaF3 parental	MT stabilize HCS	b-catenin transl	Ba/F3 V617F tox	APP transl inh	IEC-6 tox	IEC-6 tox confirm
COc1cc2c(cc1OC)CN(C(=O)/C=C/c1cccs1)CC2	63*	.	120*	81*	.	59*	52*
Cc1ccc(Cl)cc1NC(=S)N/N=C/c1cccc2ccccc12	76*	.	1	78*	.	79*	67*
CCOC(=O)COc1cccc2c(=O)n(CC(=O)NCCc3ccccc3)ccc12	3	3	0	-3	12	-6	.
O=C(COc1ccc(Cl)cc1)Nc1ccc2c(c1)nc1n2CCOC1	.	.	.	.	.	1	.
COc1cccc(N2CCN(S(=O)(=O)c3ccc(-n4cnnn4)cc3)CC2)c1	.	.	.	.	.	0	.
CCCN1CCN(S(=O)(=O)c2ccc(-c3cc(C)no3)s2)CC1	.	.	.	.	.	0	.
O=C(c1ccc(CS(=O)c2ccccc2Cl)o1)N1CCN(c2ccccn2)CC1 (centres undefined)	.	.	.	.	.	56*	45*
Cc1ccc(NS(=O)(=O)c2ccc(-c3cnc(C4CC4)o3)cc2)cc1	.	.	.	.	.	56*	32*
O=C(NCCCCNC(=O)c1ccc(Cl)s1)c1ccc(Cl)s1	0	3	0	-4	-1	-1	.
COc1cc(C(=O)Nc2ccc(C)cc2)c2ccccc2n1	.	.	.	.	.	84*	65*
Cc1ccc2[nH]c3c(N4CCN(Cc5ccccc5)CC4)ncnc3c2c1	25	5	-4	1	-9	4	.
O=C(O)c1ccc(Nc2cc(Cl)c3nonc3c2[N+](=O)[O-])cc1	0	3	3	-6	-2	2	.
CC(C)(C)c1ccc(-n2nc(C#N)c(Cl)cc2=O)cc1	-11	3	0	15	94*	52*	11
COc1ccc(Nc2ncnc3scc(-c4ccc(OC)cc4)c23)cc1	6	13*	.	1	-4	24*	20
Cc1nnc(N/N=C/c2cc([N+](=O)[O-])c(N3CCC(C)CC3)cc2N2CCC(C)CC2)n1N	5	1	4	2	6	103*	12
Cc1cc(C)c(C(=O)/C=C/c2cccc3ccccc23)c(=O)[nH]1	0	14	5	-3	.	6	.
Cc1nn(C)cc1S(=O)(=O)Nc1cccc(Cl)c1	.	.	.	.	.	-1	.
Cc1ccccc1-c1ocnc1C(=O)Nc1ccccc1NC(=O)c1ccccn1	.	.	.	.	.	23*	8
Cc1noc(C(=O)Nc2ccc(F)c(Cl)c2)c1Cl	.	.	.	.	.	1	.
O=C(Oc1ccc(Oc2ccccc2)cc1)N1CCC(O)CC1	.	.	.	.	.	-9	.
Cc1cnc(NC(=O)COc2cccc3c2OC(C)(C)C3)s1	11	2	1	6	29	30*	34*
COc1cccc(NC(=O)C2CCC(CNS(=O)(=O)c3cccc4cccnc34)CC2)c1 (centres undefined)	.	.	.	.	.	-3	.
CCOc1ccc(CCNC(=O)COC(=O)c2ccc(C)s2)cc1OCC	.	.	.	.	.	-6	.
COc1cc(/C=C2/SC(=S)N(Cc3ccccc3)C2=O)ccc1O	.	.	.	.	.	10	.
CCOc1ccccc1N1CCN(CC(=O)NC(C)c2ccccc2)CC1 (centres undefined)	.	.	.	.	.	4	.
SMILES	BaF3 parental	MT stabilize HCS	b-catenin transl	Ba/F3 V617F tox	APP transl inh	IEC-6 tox	IEC-6 tox confirm
CC(NCC(O)COc1ccc2ccccc2c1)c1ccccc1 (centres undefined)	.	.	.	.	.	53*	9
CC(=O)c1ccc(NC(=S)N(CCCN(C)C)Cc2ccccc2)cc1	2	.	0	-5	.	3	.
CC(=O)N1CCOc2ccc(S(=O)(=O)N3CCC(C(=O)NCc4ccc(C)cc4)CC3)cc21	.	.	.	.	.	0	.
COc1cc(-c2c(-c3cc(OC)c(OC)c(OC)c3)noc2C)ccc1F	.	.	.	.	.	98*	71*
O=C(N/N=C/c1ccccc1)c1n[nH]c2c1CCCC2	2	4	0	1	-105	6	.
O=[N+]([O-])c1ccc(CN2CCOCCOCCN(Cc3ccc([N+](=O)[O-])cc3)CCOCC2)cc1	2	6	0	-1	8	-3	.
COc1ccc(N/C=C/C(=O)c2cc(OC)c(OC)c(OC)c2)cc1	.	.	.	.	.	81*	59*
O=C(NC1CCCc2ccccc21)c1ccccc1 (centres undefined)	6	2	2	1	7	-6	.
COc1ccc2nc(SCC(=O)NC3CCCC3)c(C)cc2c1	.	.	.	.	.	45*	27*
O=C(Nc1ccc(Cc2ccncc2)cc1)c1cc(F)c(F)cc1Cl	2	6	-2	2	-6	31*	48*
Nc1nc(Nc2ccccc2F)nc(N2CCCC2)c1[N+](=O)[O-]	.	.	.	.	.	23*	22*
O=S(=O)(Nc1cccc2cccnc12)c1ccc(S(=O)(=O)N2CCCC2)cc1	6	8	.	3	-4	32*	35*
O=C(Nc1nc(-c2ccccn2)cs1)c1ccc(Cl)s1	3	4	.	1	77*	45*	75*
C/C(=N\NC(=O)c1ccc(Cl)c(Cl)c1)c1ccccn1	.	.	.	.	.	42*	97*
CCOc1ccc(C(=O)c2cc([N+](=O)[O-])ccc2N2CCOCC2)cc1	96*	15*	37	97*	94*	92*	82*
COC(=O)Nc1nc(-c2ccccc2)c(C(=O)c2ccc(Cl)cc2)s1	6	11	-7	0	9	56*	58*
CCOc1ccc2nc(NC(=O)c3ccoc3C)sc2c1	28*	2	-4	27*	-168	26*	36*
COC(=O)c1cccc(CSc2nc(-c3ccccc3)c(C#N)c(=O)[nH]2)c1	.	.	.	.	.	-1	.
COc1ccccc1-c1nc(SCC(=O)Nc2cc(C)on2)c2c(=O)n(C)c(=O)n(C)c2n1	.	.	.	.	.	3	.
CC(C)C(=O)NC(c1cccc([N+](=O)[O-])c1)c1ccc2cccnc2c1O (centres undefined)	.	.	.	.	.	25*	67*
COc1cc2c(cc1OC)C(C)N(C(=O)c1cc(Cl)nc(Cl)c1)CC2 (centres undefined)	.	.	.	.	.	39*	12
O=C(N/N=C/c1cccc(Cl)c1Cl)Nc1ccccc1	5	1	-3	4	-20	3	.
O=C1[C@@H]2Cc3c([nH]c4ccccc34)C(c3ccc([N+](=O)[O-])cc3)N2C(=O)CN1C1CC1 (some centres undefined)	.	.	.	.	.	80*	50*
CCOC(=O)Nc1nc(-c2ccccc2)c(C(=O)c2ccccc2)s1	80*	14	.	80*	94*	86*	58*
COc1ccc(S(=O)(=O)N2CCOc3ccccc32)cc1	.	.	.	.	.	60*	37*
COc1ccccc1-c1nnc2sc(-c3ccc(N(C)C)cc3)nn12	80*	8	74*	81*	97*	91*	72*
